# In ChEMBL document CHEMBL2057186, “Application of the bicyclo[1.1.1]pentane motif as a nonclassical phenyl ring bioisostere in the design of a potent and orally active γ-secretase inhibitor” (J Med Chem, 2012):
# Tests used:
# [1] = system: Mus musculus; test: Antialzheimer activity in 129/sve mouse assessed as reduction in amyloid beta42 level in brain at 30 mg/kg, po administered as single dose measured at 5 hrs by ELISA relative to vehicle treated control; format: functional; design: scale not given: the % may be the effect or the level left
# In short: (§1)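 Wild-type male 129/sve mice received a single oral dose in Phosal 50 PG/Tween 80 vehicle. Aβ40 was measured in brain, CSF and plasma and Aβ42 in brain over a time course. Levels are expressed as % of vehicle-treated animals. Values are mean ± SEM, n = 5 or 8 per time point.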
# [2] = system: Mus musculus; test: Antialzheimer activity in 129/sve mouse assessed as reduction in amyloid beta40 level in plasma at 30 mg/kg, po administered as single dose measured at 1 hr by ELISA relative to vehicle treated control; format: functional; design: scale not given: the % may be the effect or the level left; in short: as §1
# [3] = AUC (last) in 129/sve mouse plasma at 30 mg/kg, po administered as single dose by LC-MS/MS analysis; format: ADME, organism-based; design: dose 30 mg/kg, route oral, time 0 - last
# In short: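 Wild-type male 129/sve mice received a single oral dose in 98% (v/v) Phosal 50 PG / 2% Tween 80. Drug was measured in plasma, brain and CSF. Study was nonserial, so AUC came from mean matrix concentrations at each time point. Values are mean ± SD (n = 4 or 5).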
# [4] = Kinetic solubility of the solubility of the compound at pH 6.5; format: physicochemical; settings: buffer, read-out: Kinetic_solubility
# In short: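 Kinetic solubility was measured in aqueous buffer at pH 6.5.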
# [5] = Thermodynamic solubility of the compound at pH 7.4; format: physicochemical; settings: buffer, read-out: Therm_solubility
# In short: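 Thermodynamic solubility was measured in aqueous buffer at pH 6.5 and at pH 7.4.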
# [6] = target: T1, Cytochrome P450 1A2 (Homo sapiens, UniProt P05177); test: Inhibition of CYP1A2 in human liver microsomes using tacrine as substrate; format: ADME, Microsome
# T1 sequence (P05177 whole entry): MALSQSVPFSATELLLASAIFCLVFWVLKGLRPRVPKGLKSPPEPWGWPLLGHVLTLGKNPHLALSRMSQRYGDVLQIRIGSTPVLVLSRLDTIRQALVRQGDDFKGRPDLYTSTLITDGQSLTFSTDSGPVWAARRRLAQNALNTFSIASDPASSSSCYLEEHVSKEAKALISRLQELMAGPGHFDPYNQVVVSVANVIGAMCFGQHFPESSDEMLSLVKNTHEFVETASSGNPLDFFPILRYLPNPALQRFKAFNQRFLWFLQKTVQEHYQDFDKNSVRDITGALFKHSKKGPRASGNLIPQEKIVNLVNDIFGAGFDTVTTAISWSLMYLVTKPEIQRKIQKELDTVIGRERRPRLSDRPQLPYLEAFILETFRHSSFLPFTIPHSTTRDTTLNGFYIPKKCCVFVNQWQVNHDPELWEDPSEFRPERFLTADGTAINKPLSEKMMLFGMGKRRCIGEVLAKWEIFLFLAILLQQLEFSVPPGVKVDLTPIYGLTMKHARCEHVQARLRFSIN
# [7] = target: Cytochrome P450 2C9 (Homo sapiens, UniProt P11712); test: Inhibition of CYP2C9 in human liver microsomes using diclofenac as substrate; format: ADME, Microsome
# Sequence of Cytochrome P450 2C9 (P11712 whole entry): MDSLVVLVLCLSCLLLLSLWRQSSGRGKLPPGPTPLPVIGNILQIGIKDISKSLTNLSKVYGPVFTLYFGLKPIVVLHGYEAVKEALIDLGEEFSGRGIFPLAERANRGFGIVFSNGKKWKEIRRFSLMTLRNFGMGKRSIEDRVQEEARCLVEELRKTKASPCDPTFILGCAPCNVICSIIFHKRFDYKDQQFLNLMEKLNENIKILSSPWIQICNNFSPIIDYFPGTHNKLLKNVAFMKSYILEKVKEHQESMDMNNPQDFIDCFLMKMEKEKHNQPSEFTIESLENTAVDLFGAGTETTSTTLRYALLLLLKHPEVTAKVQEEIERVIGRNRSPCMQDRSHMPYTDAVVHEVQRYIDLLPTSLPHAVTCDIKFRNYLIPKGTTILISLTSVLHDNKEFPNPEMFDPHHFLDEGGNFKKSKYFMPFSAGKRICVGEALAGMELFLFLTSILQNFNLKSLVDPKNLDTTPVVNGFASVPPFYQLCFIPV
# [8] = target: Voltage-gated inwardly rectifying potassium channel KCNH2 (Homo sapiens, UniProt Q12809); test: Displacement of dofetilide from human ERG
# Sequence of Voltage-gated inwardly rectifying potassium channel KCNH2 (Q12809 whole entry): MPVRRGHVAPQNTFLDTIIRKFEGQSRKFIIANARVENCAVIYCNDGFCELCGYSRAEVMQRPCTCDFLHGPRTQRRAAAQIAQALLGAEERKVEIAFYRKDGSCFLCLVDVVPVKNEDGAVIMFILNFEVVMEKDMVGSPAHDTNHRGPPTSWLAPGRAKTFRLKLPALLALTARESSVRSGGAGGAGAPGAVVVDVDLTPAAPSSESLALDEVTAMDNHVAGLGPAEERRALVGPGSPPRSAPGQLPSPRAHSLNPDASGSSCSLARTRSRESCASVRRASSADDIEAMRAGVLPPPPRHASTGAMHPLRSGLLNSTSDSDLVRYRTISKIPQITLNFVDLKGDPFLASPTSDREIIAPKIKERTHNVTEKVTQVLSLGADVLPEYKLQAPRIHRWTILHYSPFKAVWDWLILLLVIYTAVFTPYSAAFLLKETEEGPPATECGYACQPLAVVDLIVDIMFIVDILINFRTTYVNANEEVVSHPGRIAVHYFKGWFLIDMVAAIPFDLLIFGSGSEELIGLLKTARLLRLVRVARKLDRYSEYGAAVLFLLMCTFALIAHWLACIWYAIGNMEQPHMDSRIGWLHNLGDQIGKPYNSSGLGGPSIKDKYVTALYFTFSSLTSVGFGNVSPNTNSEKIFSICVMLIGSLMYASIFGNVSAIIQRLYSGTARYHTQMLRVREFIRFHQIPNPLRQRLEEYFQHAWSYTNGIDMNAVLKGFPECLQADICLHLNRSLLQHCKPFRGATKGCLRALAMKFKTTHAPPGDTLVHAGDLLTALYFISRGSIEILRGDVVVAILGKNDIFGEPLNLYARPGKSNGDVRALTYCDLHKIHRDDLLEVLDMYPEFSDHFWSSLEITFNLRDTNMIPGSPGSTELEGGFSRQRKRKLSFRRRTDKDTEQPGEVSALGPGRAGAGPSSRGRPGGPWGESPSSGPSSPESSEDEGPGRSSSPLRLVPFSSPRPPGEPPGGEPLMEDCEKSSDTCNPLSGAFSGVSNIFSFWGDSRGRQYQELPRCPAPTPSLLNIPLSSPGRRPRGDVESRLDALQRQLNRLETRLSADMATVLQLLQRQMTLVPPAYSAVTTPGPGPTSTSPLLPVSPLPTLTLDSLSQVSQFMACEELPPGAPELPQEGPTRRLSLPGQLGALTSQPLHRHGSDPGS
# [9] = system: Liver microsomes; test: Drug metabolism in human liver microsomes assessed as GSH/GSH-EE adduct formation after 60 mins by LC/MS/MS analysis; format: ADME, Microsome; settings: 1 h
# [10] = Ratio of drug level in brain to plasma in 129/sve mouse at 30 mg/kg, po administered as single dose by LC-MS/MS analysis; format: ADME, organism-based; design: dose 30 mg/kg, route oral; settings: read-out: BPR
# In short: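 Wild-type male 129/sve mice were dosed orally once in 98% Phosal 50 PG/2% Tween 80. Brain/plasma ratio was taken as AUC_brain/AUC_plasma, using mean-concentration AUCs from a nonserial design.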
# [11] = system: Mus musculus; test: Antialzheimer activity in 129/sve mouse assessed as reduction in amyloid beta40 level in brain at 30 mg/kg, po administered as single dose measured at 5 hrs by ELISA relative to vehicle treated control; format: functional; design: scale not given: the % may be the effect or the level left; in short: as §1
smiles,measurement,setting,value
NC(=O)[C@@H](CCC(F)(F)F)N(CC12CC(c3ncon3)(C1)C2)S(=O)(=O)c1ccc(Cl)cc1,Activity,[1],31%
same,Activity,[2],59%
same,AUC(0-t),[3],14.3 µM·h
same,solubility kinetic,[4],216 µM
same,solubility thermodynamic,[5],29.4 µM
same,inhibition (INH),[6],Not Active
same,inhibition (INH),[7],Not Active
same,Activity,[8],Not Active
same,Drug metabolism,[9],Not Active
same,Kp,[10],0.84
same,Activity,[11],64%
